In series [1] the test system is HL-60. Nature of the series: Induction of apoptosis in human HL60 cells assessed as formation of apoptotic bodies at 1 uM after 24 hrs by scanning electron microscopy. Format: functional, cell-based. In a few lines:
(§1)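 HL-60 cells at 2 x 10^5/ml in 10% FCS medium exposed to 0.5 or 1 µM for 6–48 h; DMSO vehicle controls. Cells fixed in 2.5% glutaraldehyde in 0.1 M phosphate (pH 7.2) at 4 °C for 1 h, post-fixed in 1% OsO4 and ethanol-dehydrated. Critical-point dried, gold-coated, and imaged by SEM at 40 kV.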

Another series deals with PC-3. Nature of the series: Induction of apoptosis in human PC3 cells assessed as nuclear fragmentation at 1 uM after 24 hrs by DAPI staining-based fluorescence microscopy. Format: functional, cell-based. The gist of the method: (§2)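 HL-60 or PC-3 cells treated at 1 µM for 24 h. Air-dried smears fixed in methanol at −20 °C for 20 min and stained with DAPI (1 µg/mL) for 20 min at room temperature in the dark. Mounted in 90% glycerol/PBS and examined by fluorescence microscopy for nuclear morphology.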

Series [2] deals with HL-60. Briefly: Induction of apoptosis in human HL60 cells assessed as early apoptotic cells at 1 uM after 24 hrs using Annexin V-FITC and propidium iodide staining by flow cytometry relative to control. Format: functional. The gist of the method:
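HL-60 cells (1 x 10^5 per 1.5 mL) treated 24 h, washed twice in PBS and stained in binding buffer with annexin V-FITC and PI. Flow cytometry with FITC in FL-1 (530 nm) and PI in FL-2 (585 nm), using quadrant statistics: lower right taken as apoptotic, upper right as post-apoptotic necrotic. Representative of three independent experiments.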

The test system of series [3] is HL-60. Nature of the series: Induction of apoptosis in human HL60 cells assessed as caspase8 activation using IETD-AFC as substrate at 1 uM after 24 hrs by fluorimetry relative to control. In kind it is functional. In a few lines: (§3)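 HL-60 cells (2 x 10^6) treated 24 h, washed and lysed. Caspase-3, -8 and -9 activities in lysates measured fluorometrically with a commercial caspase fluorescent assay kit. Two independent experiments, each in duplicate.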

For series [4], the system named is HL-60. Briefly: Induction of apoptosis in human HL60 cells assessed as increase of reactive oxygen species level at 1 uM after 24 hrs using DCFH-DA fluorescent dye based flow cytometric analysis relative to control. Format: functional. The gist of the method:
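HL-60 cells (1 x 10^5 per 1.5 mL) treated 24 h, then loaded with 10 µM H2DCFDA for 30 min at 37 °C. Washed twice in PBS and read in FL-1 (530 nm). Percentage of DCF-positive cells determined; mean ± SD of three experiments.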

The test system of series [5] is HL-60. Briefly: Induction of apoptosis in human HL60 cells assessed as DNA ladder formation at 10 uM after 24 hrs by agarose gel electrophoresis. Format: functional, cell-based. In a few lines: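 Cells treated 24 h, then 2 x 10^6 cells lysed (Triton X-100 buffer, pH 8.0) with RNase at 37 °C for 90 min and proteinase-K at 50 °C for 1 h. DNA phenol/chloroform-extracted and ethanol-precipitated, then run on 1.8% agarose at 50 V for 1.5 h in TAE. Ladders viewed under UV.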

In series [6] the test system is HL-60. Nature of the series: Induction of apoptosis in human HL60 cells assessed as caspase3 activation using DEVD-AFC as substrate at 1 uM after 24 hrs by fluorimetry relative to control. Format: functional. In a few lines:
as §3

The subject of series [7] is HL-60. Nature of the series: Cell cycle arrest in human HL60 cells assessed as accumulation at G1 phase at 1 uM after 24 hrs using propidium iodide staining by flow cytometry. In kind it is functional, cell-based. The gist of the method:
(§4)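 HL-60 cells (1 x 10^5 per 1.5 mL) treated 24 h, then fixed in 70% cold ethanol at −20 °C overnight. RNase digestion (400 µg/ml) at 37 °C for 45 min, then propidium iodide (10 µg/ml) for 30 min. Flow cytometry on 10,000 events, FL2-A vs FL2-W, with doublet discrimination. Sub-G0 (hypodiploid) peak taken as apoptotic cells. Mean ± SD of three independent experiments.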
(Flow cytometry measures light scatter and fluorescence of single cells or particles in a stream.)

The test system of series [8] is HL-60. Nature of the series: Growth inhibition of human HL60 cells after 48 hrs by MTT assay. In kind it is functional, cell-based. To be noted: HL-60, 48 h. In general terms: Formazan colour is commonly taken as a measure of viable cells.
In another series the test system is DU-145. Nature of the series: Growth inhibition of human DU145 cells at 10 uM by sulforhodamine B assay. Format: functional. The note with it: read-out: GI. The gist of the method:
(§5)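 Single-dose 10 µM screen by sulforhodamine B assay, reported as percent inhibition of cell proliferation. Cells grown in medium with 10% heat-inactivated FBS at 37 °C, 5% CO2, and treated at about 70% confluence or in log phase. Compounds dissolved in DMSO; controls received vehicle (<0.5% v/v).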
Background: In SRB staining, fixed cells bind dye roughly in proportion to their protein.

The test system of series [9] is HL-60. Briefly: Induction of apoptosis in human HL60 cells assessed as PARP cleavage at 1 uM after 24 hrs by Western blotting. Format: functional, cell-based. The gist of the method:
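HL-60 cells treated 24 h and lysed in RIPA buffer on ice; protein measured by Bradford against a BSA standard. 50 µg resolved by SDS-PAGE and transferred to PVDF, blocked in 5% milk/TBST, then primary antibodies 1:1000 for 2 h and HRP secondary 1:1000 for 1 h. ECL detection with β-actin as loading control; bands quantified by densitometry.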

The next series has as its system SW-620. Nature of the series: Growth inhibition of human SW620 cells at 10 uM by sulforhodamine B assay. In kind it is functional. The note with it: read-out: GI. In a few lines: as §5
In series [10] the test system is HL-60. Nature of the series: Induction of apoptosis in human HL60 cells at 0.5 uM after 48 hrs by scanning electron microscopy. Format: functional, cell-based. The gist of the method:
as §1

For series [11], the system named is HL-60. Briefly: Induction of apoptosis in human HL60 cells assessed as smoothening of surface at 1 uM after 12 hrs by scanning electron microscopy. In kind it is functional, cell-based. The gist of the method: as §1
Series [12] concerns SiHa. Nature of the series: Growth inhibition of human SiHa cells at 10 uM by sulforhodamine B assay. In kind it is functional. To be noted: read-out: GI. The gist of the method:
as §5

Series [13] relates to HL-60. Briefly: Induction of apoptosis in human HL60 cells assessed as nuclear fragmentation at 1 uM after 24 hrs by DAPI staining-based fluorescence microscopy. In kind it is functional, cell-based. In a few lines: as §2
The test system of series [14] is HL-60. Nature of the series: Induction of apoptosis in human HL60 cells assessed as decrease in mitochondrial membrane potential at 1 uM after 24 hrs using rhodamine 123 staining by flow cytometry. Format: functional. Details: scale not given: the % may be the effect or the level left. In a few lines:
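HL-60 cells (1 x 10^5 per 1.5 mL) treated 24 h, then stained with rhodamine-123 (5 µg/mL final) for 1 h. Washed, and propidium iodide (5 µg/mL) added just before reading. FL-1 fluorescence from 10,000 events; percentage of low Rh-123 cells taken as loss of membrane potential. Mean ± SD, n=3.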

The test system of a further series is A549. Nature of the series: Growth inhibition of human A549 cells at 10 uM by sulforhodamine B assay. In kind it is functional. To be noted: read-out: GI. In a few lines: as §5
Series [15] can be described thus: Therapeutic ratio of IC50 for african green monkey CV1 cells to IC50 for human HL60 cells. The note with it: CV1 cells and HL60 cells, read-out: Ratio IC50. Format: ADME, cell-based, HL-60.
Series [16] relates to SiHa. Nature of the series: Growth inhibition of human SiHa cells after 48 hrs by MTT assay. Format: functional, cell-based.
Another series concerns IMR-32. Nature of the series: Growth inhibition of human IMR32 cells at 10 uM by sulforhodamine B assay. Format: functional. To be noted: read-out: GI. In a few lines: as §5
Series [17] deals with HL-60. Briefly: Cell cycle arrest in human HL60 cells assessed as accumulation at G2/M phase at 1 uM after 24 hrs using propidium iodide staining by flow cytometry. In kind it is functional, cell-based. In a few lines: as §4
The test system of series [18] is HL-60. Nature of the series: Induction of NO production in human HL60 cells at 1 uM after 24 hrs using DAF-2DA fluorescent dye based flow cytometric analysis. Format: functional, cell-based. In a few lines:
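HL-60 cells (1 x 10^5 per 1.5 mL) preloaded 30 min with 10 µM DAF-2-DA before treatment. After 24 h exposure, cells were washed and read by flow cytometry in FL-1 as NO-positive population. Mean ± SD of three independent experiments.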

The test system of a further series is SK-N-SH. Briefly: Growth inhibition of human SK-N-SH cells at 10 uM by sulforhodamine B assay. In kind it is functional. To be noted: read-out: GI. The gist of the method: as §5

As usually defined, the IC50 is the concentration at which inhibition is half-maximal.

Active and inactive are the calls of the source. No cut-off for these calls is given here. Bounds are passed on as bounds.

On to `O=C(Nc1nc2ccc([N+](=O)[O-])cc2s1)c1cccnc1Nc1cc(F)c(F)c(F)c1`, for which the result in the series with HL-60 [1], in the series on PC-3, in the series with HL-60 [5], in the series on HL-60 [9], in the series on HL-60 [11] and in the series on HL-60 [13] was Active. Also, the figures for the Activity in the series with HL-60 [2] and in the series on HL-60 [14] were 15% and 45%, respectively. Besides, the “fold change (FC)” value in the series on HL-60 [3] and with HL-60 [6] was 2 throughout. Also, the outcome in the series with HL-60 [4], in the series with HL-60 [7], in the series on HL-60 [10], in the series with HL-60 [17] and in the series on HL-60 [18] was inactive. Also, the IC50 in the series on HL-60 [8] worked out at 0.08 µM; in the series with SiHa [16], 36 µM. Moreover, the inhibition of growth at 10 µM was found to be 39% in the series on DU-145; 70% in the series with SW-620; 70% in the series on SiHa [12]; 27% in the series on A549; 72% with IMR-32; 49% in the series on SK-N-SH. Also, in series [15], the selectivity ratio was above 1250.

Source of the values: ChEMBL document CHEMBL1926589, “2-Anilinonicotinyl linked 2-aminobenzothiazoles and [1,2,4]triazolo[1,5-b] [1,2,4]benzothiadiazine conjugates as potential mitochondrial apoptotic inducers” (Bioorg Med Chem, 2011).
